Data set [1] can be described thus: Inhibition of full length bovine Myosin-2 cardiac muscle isoform from left ventricle ATPase activity assessed as reduction in steady-state rabbit F-actin-activated Mg2+ ATPase activity incubated for 6 to 24 mins in presence of ATPase buffer at 7.0 containing Mgcl2 and ATP by fluorescence-based assay. On the set-up: species or system Bos taurus, Heart left ventricle.

The nature of data set [2]: Inhibition of full length rabbit myosin 2 skeletal muscle isoform derived from Psoas muscle ATPase activity assessed as reduction in steady-state rabbit F-actin-activated Mg2+ ATPase activity incubated for 6 to 24 mins in presence of ATPase buffer at 7.0 containing Mgcl2 and ATP by fluorescence-based assay. It counts as tissue-based, Oryctolagus cuniculus.
The nature of data set [3]: Inhibition of full length chicken phosphorylated myosin 2 smooth muscle isoform derived from gizzard ATPase activity assessed as reduction in steady-state rabbit F-actin-activated Mg2+ ATPase activity incubated for 6 to 24 mins in presence of ATPase buffer at 7.0 containing Mgcl2 and ATP by fluorescence-based assay. The format is tissue-based, Gallus gallus.
Data set [4] can be described thus: Selectivity index, ratio of IC50 for inhibition of full length bovine cardiac muscle myosin II ATPase activity to IC50 for inhibition of full length rabbit skeletal muscle myosin II ATPase activity.
Data set [5] concerns COS-7. Nature of the data set: Cytotoxicity against Green monkey COS-7 cells assessed as reduction in cell viability incubated for 24 hrs by MTT assay. The format is toxicity, cell-based. Conditions: chlorocebus aethiops, cos-7, 24 h. The method in brief: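 COS-7 cells seeded at 2.5 × 10^4 per well, grown 24 h at 37 °C in 5% CO2, then treated 24 h with 20, 40, 100 or 200 μM compound in media with 1% DMSO (4 wells each). MTT 1.2 mM in PBS for 2 h in the dark, lysis in 0.1% NP-40/isopropanol with HCl, A564 read; CC50 and CC90 taken as concentrations giving 50% and 90% loss of viability.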
In general terms: Tetrazolium dyes change colour on reduction, which living cells bring about.

Data set [6] concerns COS-7. As to the kind of experiment: Inhibition of Non-muscle myosin IIB in African green monkey COS-7 cells assessed as inhibition of cytokinesis by measuring increase in nuclei to cell ratio (N/C) at 40 uM incubated for 24 hrs by fluorescein-diacetate, Hoechst 33342 and propidium iodide staining based fluorescence microscopy relative to control. Conditions: Chlorocebus aethiops. In a few lines: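 COS-7 cells (4,000/well) preincubated 24 h at 37 °C in 5% CO2, then exposed 24 h to 40 μM compound, final 1% DMSO. Media and 1% DMSO served as negative controls; para-aminoblebbistatin 20 μM and blebbistatin 10 μM as positive controls. Stained 10 min with FDA 6 μM, Hoechst 33342 10 μM and PI 4 μM, then imaged; N/C counted excluding PI-positive nuclei. Triplicate wells, ≥2 experiments, ≥600 cells per well.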

A short description of data set [7]: Kinetic solubility of the compound in 2.5% DMSO/PBS at pH 7.4 incubated for 1 hrs by nephelometry. The format is physicochemical. As to conditions: buffer, pH 7.4, 1 h. The method in brief:
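DMSO stock (20 mM) added to PBS pH 7.4, then serially diluted in quadruplicate at a constant 2.5% DMSO. Plates shaken 2 min, incubated 1 h at 37 °C, shaken 3 min, and turbidity read by nephelometry; average blank subtracted.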

Data set [8] in a line: Hydrolytic stability of the compound ATPase assay buffer at pH 7 containing Mgcl2 and ATP assessed as half life by UV-visible spectrophotometry. The format is physicochemical. In a few lines: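 Compound diluted from 20 mM DMSO stock to 8 μM final (2% DMSO) in ATPase buffer: 10 mM MOPS pH 7.0, 50 mM NaCl, 0.1 mM EGTA, 5 mM MgCl2, 2 mM ATP, 1 mM DTT. Kept sealed at 30 °C; UV-vis spectrum (0.5 nm steps, 1 cm quartz) recorded at start and every 24 h against fresh reference solutions.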

Molecules are shown by their SMILES. Calls of active or inactive are those of the source. The rule behind the calls is not given here. Where only a bound is given, the exact number is not on record here.

Take `CCOCCC/N=C(\C)c1c(O)c2ccccc2oc1=O`: the concentration for half-maximal inhibition (IC50) is 8.1 µM in data set [1], 2.5 µM in data set [2] and not below 100 µM in data set [3]. Further, the Ratio IC50 in data set [4] is 3.2. In addition, in the data set with COS-7 [5], the CC10 is 53 µM. Further, in the data set with COS-7 [5], the cytotoxic concentration (CC50) is 980 µM. For the same molecule, the inhibition entry with COS-7 [6] was “inactive”. Besides, the Kinetic_solubility in data set [7] was more than 1250 µM.

As for `C/C(=N\Cc1ccccc1)c1c(O)c2ccccc2oc1=O`, the IC50 in data set [3] was not below 100 µM. Besides, in the data set on COS-7 [6], the inhibition entry was “inactive”. Besides, the t1/2 in data set [8] was more than 140 h.

In the case of `O=c1oc2ccccc2c(O)c1/C=N/Cc1ccccc1`, the IC50 in data set [1], in data set [2] and in data set [3] was not below 100 µM each time. In the data set with COS-7 [6], the inhibition entry was “inactive”. Also, the t1/2 in data set [8] came to 60 h.

In general, IC50 refers to the point on the concentration scale where inhibition reaches its midpoint. For orientation: CC50 means the concentration that lowers cell viability or growth by half.
